How the values were obtained:
[1] = system: Human immunodeficiency virus 1; test: Inhibitory activity tested against the HIV-1 in CEM cells; format: functional, organism-based; conditions: Human immunodeficiency virus 1, CCRF-CEM
Method in brief: (§1)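 HIV-1-induced cytopathicity in CEM 4 or MT-4 cell cultures was assessed by counting viable cells after MTT (3-(4,5-dimethylthiazol-2-yl)-2,5-diphenyltetrazolium bromide) staining. IC50 is the concentration that inhibits cytopathicity by 50%. For routine testing, the highest concentration was generally 3 µM, because solubility was limited above 10 µM.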

[2] = system: Human immunodeficiency virus 1; test: Inhibitory activity tested against the HIV-1 in MT-4 cells; format: functional, organism-based; conditions: Human immunodeficiency virus 1, MT4; method in brief: as §1

C=C(C)[C@@H]1CC[C@]2(C(=O)NCCCCCCCC(=O)NCC(O)CC(=O)O)CC[C@]3(C)[C@H](CCC4[C@@]5(C)CC[C@H](O)C(C)(C)[C@@H]5CC[C@]43C)[C@@H]12 (some centres not stated)
IC50 [1]: 200 nM
IC50 [2]: 33 nM

C=C(C)[C@@H]1CC[C@]2(C(=O)NCCCCCCCC(=O)N[C@@H](CC(C)C)[C@@H](O)CC(=O)O)CC[C@]3(C)[C@H](CCC4[C@@]5(C)CC[C@H](O)C(C)(C)[C@@H]5CC[C@]43C)[C@@H]12 (some centres not stated)
IC50 [1]: 50 nM
IC50 [2]: 40 nM

C=C(C)[C@@H]1CC[C@]2(C(=O)NCCCCCCCCC(=O)O)CC[C@]3(C)[C@H](CCC4[C@@]5(C)CC[C@H](O)C(C)(C)[C@@H]5CC[C@]43C)[C@@H]12 (some centres not stated)
IC50 [1]: 420 nM
IC50 [2]: 3400 nM

C=C(C)[C@@H]1CC[C@]2(C(=O)NCCCCCCCC(=O)N[C@@H](CO)C(=O)O)CC[C@]3(C)[C@H](CCC4[C@@]5(C)CC[C@H](O)C(C)(C)[C@@H]5CC[C@]43C)[C@@H]12 (some centres not stated)
IC50 [1]: 250 nM
IC50 [2]: 250 nM

C=C(C)[C@@H]1CC[C@]2(C(=O)NCCCCCCCC(=O)N(C)CC(=O)O)CC[C@]3(C)[C@H](CCC4[C@@]5(C)CC[C@H](O)C(C)(C)[C@@H]5CC[C@]43C)[C@@H]12 (some centres not stated)
IC50 [1]: 250 nM
IC50 [2]: 333 nM

C=C(C)[C@@H]1CC[C@]2(C(=O)NCCCCCCCCCC(=O)O)CC[C@]3(C)[C@H](CCC4[C@@]5(C)CC[C@H](O)C(C)(C)[C@@H]5CC[C@]43C)[C@@H]12 (some centres not stated)
IC50 [1]: 600 nM
IC50 [2]: 420 nM

C=C(C)[C@@H]1CC[C@]2(C(=O)NCCCCCCCC(=O)NC(CC(=O)O)c3ccccc3)CC[C@]3(C)[C@H](CCC4[C@@]5(C)CC[C@H](O)C(C)(C)[C@@H]5CC[C@]43C)[C@@H]12 (some centres not stated)
IC50 [1]: 85 nM
IC50 [2]: 47 nM

C=C(C)[C@@H]1CC[C@]2(C(=O)NCCCCCCCC(=O)Nc3ccc(C(=O)O)cc3)CC[C@]3(C)[C@H](CCC4[C@@]5(C)CC[C@H](O)C(C)(C)[C@@H]5CC[C@]43C)[C@@H]12 (some centres not stated)
IC50 [1]: 70 nM
IC50 [2]: 26 nM

C=C(C)[C@@H]1CC[C@]2(C(=O)NCCCCCCCC(=O)N[C@H](CCC(=O)O)CC(C)C)CC[C@]3(C)[C@H](CCC4[C@@]5(C)CC[C@H](O)C(C)(C)[C@@H]5CC[C@]43C)[C@@H]12 (some centres not stated)
IC50 [1]: 52 nM
IC50 [2]: 85 nM

C=C(C)[C@@H]1CC[C@]2(C(=O)NCCCCCCCNC(=O)CCC(=O)O)CC[C@]3(C)[C@H](CCC4[C@@]5(C)CC[C@H](O)C(C)(C)[C@@H]5CC[C@]43C)[C@@H]12 (some centres not stated)
IC50 [1]: 95 nM
IC50 [2]: 53 nM

C=C(C)[C@@H]1CC[C@]2(C(=O)NCCCCCCCC(=O)N[C@@H](CC(C)C)[C@H](O)CC(=O)O)CC[C@]3(C)[C@H](CCC4[C@@]5(C)CC[C@H](O)C(C)(C)[C@@H]5CC[C@]43C)[C@@H]12 (some centres not stated)
IC50 [1]: 50 nM
IC50 [2]: 44 nM

C=C(C)[C@@H]1CC[C@]2(C(=O)NCCCCCCCC(=O)N3CCC[C@H]3C(=O)O)CC[C@]3(C)[C@H](CCC4[C@@]5(C)CC[C@H](O)C(C)(C)[C@@H]5CC[C@]43C)[C@@H]12 (some centres not stated)
IC50 [1]: 640 nM
IC50 [2]: 58 nM

C=C(C)[C@@H]1CC[C@]2(C(=O)NCCCCCCCNC(=O)CC(=O)O)CC[C@]3(C)[C@H](CCC4[C@@]5(C)CC[C@H](O)C(C)(C)[C@@H]5CC[C@]43C)[C@@H]12 (some centres not stated)
IC50 [1]: 50 nM
IC50 [2]: 34 nM

C=C(C)[C@@H]1CC[C@]2(C(=O)NCCCCCCCC(=O)NCCCC(=O)O)CC[C@]3(C)[C@H](CCC4[C@@]5(C)CC[C@H](O)C(C)(C)[C@@H]5CC[C@]43C)[C@@H]12 (some centres not stated)
IC50 [1]: 44 nM
IC50 [2]: 129 nM

C=C(C)[C@@H]1CC[C@]2(C(=O)NCCCCCCCCCCC(=O)O)CC[C@]3(C)[C@H](CCC4[C@@]5(C)CC[C@H](O)C(C)(C)[C@@H]5CC[C@]43C)[C@@H]12 (some centres not stated)
IC50 [1]: 230 nM
IC50 [2]: 443 nM

C=C(C)[C@@H]1CC[C@]2(C(=O)NCCCCCCCC(=O)NCC(=O)O)CC[C@]3(C)[C@H](CC[C@@H]4[C@@]5(C)CC[C@H](O)C(C)(C)[C@@H]5CC[C@]43C)[C@@H]12
IC50 [1]: 150 nM
IC50 [2]: 156 nM

Source: ChEMBL document CHEMBL1129508, “Betulinic acid derivatives: a new class of specific inhibitors of human immunodeficiency virus type 1 entry” (J Med Chem, 1996)
